{
  "source": "ChEMBL document CHEMBL1154139",
  "about": "“Isolation of aerucyclamides C and D and structure revision of microcyclamide 7806A: heterocyclic ribosomal peptides from Microcystis aeruginosa PCC 7806 and their antiparasite evaluation” (J Nat Prod, 2008)",
  "key": {"Plasmodium falciparum [1]": {"tested_on": "Plasmodium falciparum", "assay": "Antiplasmodial activity against Plasmodium falciparum W2", "format": "functional, organism-based"}, "MCF7": {"tested_on": "MCF7", "assay": "Cytotoxicity against human MCF7 cells", "format": "cell-based"}, "Plasmodium falciparum [2]": {"tested_on": "Plasmodium falciparum", "assay": "Antiplasmodial activity against chloroquine-resistant Plasmodium falciparum K1 assessed as [3H]hypoxanthine incorporation after 48 hrs by beta-plate liquid scintillation counting", "format": "functional, organism-based", "method_in_brief": "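K1 strain (chloroquine- and pyrimethamine-resistant) in infected human red blood cells, RPMI 1640 with 5% Albumax, exposed to serial dilutions for 48 h at 37 °C under reduced oxygen. 0.5 µCi [3H]-hypoxanthine then added for a further 24 h. Cells harvested onto glass-fiber filters and counted. CPM expressed as % of untreated controls, IC50 taken from sigmoidal curves. Run in duplicate, repeated once.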"}, "Thamnocephalus platyurus": {"tested_on": "Thamnocephalus platyurus", "assay": "Cytotoxicity against Thamnocephalus platyurus", "format": "functional", "method_in_brief": "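Instar II-III larvae hatched from cysts, tested in multiwell plates at six concentrations from 1 to 100 µM, in triplicate. Value derived by nonlinear regression.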"}, "[3]": {"tested_on": "Trypanosoma brucei rhodesiense", "assay": "Antitrypanosomal activity against Trypanosoma brucei rhodesiense STIB900 by fluorescence assay", "format": "functional, organism-based"}, "L6": {"tested_on": "L6", "assay": "Cytotoxicity against rat L6 cells", "format": "cell-based", "method_in_brief": "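Rat skeletal myoblasts (L-6) grown in RPMI 1640 with 10% FBS and 2 mM L-glutamine, exposed to serial dilutions 90 to 0.123 µg/mL at 37 °C, 5% CO2. Alamar Blue (resazurin) read-out by fluorescence (ex 536/em 588 nm) as percent of control cultures; IC50 from sigmoidal inhibition curves.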"}},
  "data": [
    {"smiles": "Cc1oc2nc1C(=O)N[C@H]([C@@H](C)O)c1nc(cs1)C(=O)N[C@H](C(C)C)c1nc(cs1)C(=O)N[C@@H]2C", "note": "[VENTURAMIDE B]", "values": [
      {"measurement": "IC50", "setting": "Plasmodium falciparum [1]", "value": 5.2, "unit": "µM"},
      {"measurement": "IC50", "setting": "MCF7", "value": "> 54", "unit": "µM"}
    ]},
    {"smiles": "CC[C@H](C)[C@H]1NC(=O)c2coc(n2)[C@H](C(C)C)NC(=O)[C@H]2N=C(O[C@@H]2C)[C@H](C)NC(=O)c2csc1n2", "note": "[AERUCYCLAMIDE C]", "values": [
      {"measurement": "IC50", "setting": "Plasmodium falciparum [2]", "value": 2.3, "unit": "µM"},
      {"measurement": "LC50", "setting": "Thamnocephalus platyurus", "value": 70.5, "unit": "µM"},
      {"measurement": "IC50", "setting": "[3]", "value": 9.2, "unit": "µM"},
      {"measurement": "IC50", "setting": "L6", "value": 106, "unit": "µM"}
    ]},
    {"smiles": "Cc1oc2nc1C(=O)N[C@H](C)c1nc(cs1)C(=O)N[C@H](C(C)C)c1nc(cs1)C(=O)N[C@@H]2C", "note": "[VENTURAMIDE A]", "values": [
      {"measurement": "IC50", "setting": "Plasmodium falciparum [1]", "value": 8.2, "unit": "µM"},
      {"measurement": "IC50", "setting": "MCF7", "value": 13.1, "unit": "µM"}
    ]},
    {"smiles": "CC[C@H](C)[C@@H]1NC(=O)[C@H]2CSC(=N2)[C@@H]([C@@H](C)CC)NC(=O)c2csc(n2)CNC(=O)[C@H]2N=C1O[C@@H]2C", "note": "[AERUCYCLAMIDE A]", "values": [
      {"measurement": "IC50", "setting": "Plasmodium falciparum [2]", "value": 5, "unit": "µM"},
      {"measurement": "IC50", "setting": "[3]", "value": 56.3, "unit": "µM"},
      {"measurement": "IC50", "setting": "L6", "value": "> 168", "unit": "µM"}
    ]},
    {"smiles": "CSCC[C@@H]1NC(=O)c2csc(n2)CNC(=O)[C@H]2N=C(O[C@@H]2C)[C@H](Cc2ccccc2)NC(=O)[C@@H]2CSC1=N2", "note": "[AERUCYCLAMIDE D]", "values": [
      {"measurement": "IC50", "setting": "Plasmodium falciparum [2]", "value": 6.3, "unit": "µM"},
      {"measurement": "IC50", "setting": "[3]", "value": 50.1, "unit": "µM"},
      {"measurement": "IC50", "setting": "L6", "value": "> 153", "unit": "µM"}
    ]},
    {"smiles": "CC[C@H](C)[C@@H]1NC(=O)c2csc(n2)[C@@H]([C@@H](C)CC)NC(=O)c2csc(n2)CNC(=O)[C@H]2N=C1O[C@@H]2C", "note": "[AERUCYCLAMIDE B]", "values": [
      {"measurement": "IC50", "setting": "Plasmodium falciparum [2]", "value": 0.7, "unit": "µM"},
      {"measurement": "IC50", "setting": "[3]", "value": 15.9, "unit": "µM"},
      {"measurement": "IC50", "setting": "L6", "value": 120, "unit": "µM"}
    ]}
  ]
}
